Measurements published in ChEMBL document CHEMBL4393719, “Tetrahydro-3-benzazepines with fluorinated side chains as NMDA and σ1 receptor antagonists: Synthesis, receptor affinity, selectivity and antiallodynic activity” (Eur J Med Chem, 2019).
pEC50, pIC50, pKi: −log10 of the molar value.

Key:
[1] = test system: HepG2; assay: Cytotoxicity against human HepG2 assessed as reduction in cell viability at 1 to 100 uM after 20 hrs by neutral red uptake assay; format: cell-based; settings: hepg2, 20 h
Procedure, shortened: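 HepG2 seeded 3 x 10^4/well, 24 h, then 20 h serum-free exposure at 1, 10 or 100 µM. Neutral red 50 µg/mL for 3 h, washed, dye extracted with 50% ethanol/1% acetic acid, OD 550 nm. IC50 assigned as lowest concentration reaching ≥50% cytotoxicity against untreated cells; n = 4 (duplicate, two assays).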

[2] = biological target: T1, Sigma intracellular receptor 2 (Rattus norvegicus, UniProt Q5U3Y7); assay: Displacement of [3H]-di-o-tolylguanidine from sigma2 receptor in rat liver membranes incubated for 120 mins by scintillation counting method; format: cell membranes
T1 sequence (Q5U3Y7 whole entry): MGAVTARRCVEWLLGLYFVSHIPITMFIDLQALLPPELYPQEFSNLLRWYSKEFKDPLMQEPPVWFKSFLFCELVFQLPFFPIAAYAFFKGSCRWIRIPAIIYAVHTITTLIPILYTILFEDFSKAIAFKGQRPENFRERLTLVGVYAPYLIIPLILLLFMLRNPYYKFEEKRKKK

[3] = biological target: Kappa-type opioid receptor (Homo sapiens, UniProt P41145); assay: Inhibition of KOR (unknown origin)
[4] = Drug metabolism in rat liver microsomes at 1 uM incubated for 1 hr in presence of NADPH by UPLC-MS analysis; format: ADME, Microsome; settings: read-out: Drug metabolism
Procedure, shortened: (§1)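 Liver microsomes, compound 1 µM, 37 °C for 1 h in 50 mM Na/K phosphate pH 7.4, 3 mM MgCl2, NADPH-regenerating system, CYP 0.3 nmol/mL. Aliquots at 0, 10, 20, 40, 60 min quenched with cold acetonitrile, supernatants by UPLC-MS/MS; % parent remaining at end reported. Terfenadine as positive control.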

[5] = biological target: Delta-type opioid receptor (Homo sapiens, UniProt P41143); assay: Inhibition of DOR (unknown origin)
[6] = Stability of compound in phosphate buffer at pH 7.4 after 24 hrs by HPLC analysis; format: physicochemical; settings: pH 7.4, 24 h
Procedure, shortened: (§2)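 Compound (25 μL of 10 mM DMSO stock) added to 1 mL aqueous buffered solution, pH 2 or pH 7.4, stirred 24 h at room temperature, analyzed by HPLC-MS; deemed stable if peak area remained 95–105%.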

[7] = biological target: Voltage-gated inwardly rectifying potassium channel KCNH2 (Homo sapiens, UniProt Q12809); assay: Inhibition of human ERG expressed in CHO cells at -80 mV holding potential by automated patch clamp electrophysiology assay; format: cell-based
[8] = species on record: Sus scrofa; settings: at 1 µM
[9] = Drug metabolism in mouse liver microsomes at 1 uM incubated for 1 hr in presence of NADPH by UPLC-MS analysis; format: ADME, Microsome; settings: read-out: Drug metabolism; procedure, shortened: as §1
[10] = Selectivity ratio of Ki for GluN2B/GluN1a (unknown origin) expressed in mouse L(tk-) cell membranes to Ki for sigma1 receptor in guinea pig brain cortex membranes; format: cell-based
[11] = biological target: 5-hydroxytryptamine receptor 2B (Homo sapiens) (UniProt P41595); assay: Displacement of [3H]-LSD from recombinant human 5HT2B receptor at 1 uM after 30 mins by scintillation counting method relative to control
Procedure, shortened: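 Human 5-HT2B-enriched membranes (5 µg), 1 nM [3H]LSD in 50 mM Tris-HCl, 4 mM CaCl2, 1% ascorbic acid, pH 7.4, 0.1% DMSO; 30 min, 37 °C; 50 µM 5-HT for nonspecific binding. Single 1 µM compound concentration; displacement after filtration.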

[12] = biological target: Sodium-dependent serotonin transporter (Homo sapiens) (UniProt P31645); assay: Displacement of [3H]imipramine from human serotonin transporter at 1 uM after 30 mins by scintillation counting method relative to control
Procedure, shortened: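 Human SERT-enriched membranes (3.5 μg) incubated 30 min at 27 °C with 3 nM [3H]imipramine in Tris-HCl/120 mM NaCl/5 mM KCl pH 7.4, 0.1% DMSO; 200 μM imipramine for nonspecific binding. Compound at 1 μM; displacement after filtration.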

[13] = biological target: Mu-type opioid receptor (Homo sapiens, UniProt P35372); assay: Agonist activity at MOR (unknown origin) by cAMP assay; format: functional
[14] = biological target: 5-hydroxytryptamine receptor 1A (Homo sapiens) (UniProt P08908); assay: Displacement of [3H]8-OH-DPAT from human 5HT1A receptor at 1 uM incubated for 2 hrs scintillation counting method relative to control
Procedure, shortened: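 Human 5-HT1A-enriched membranes (10 μg), 2 nM [3H]-8-OH-DPAT, 50 mM Tris-HCl/5 mM MgCl2 pH 7.4, 0.1% DMSO final, 2 h at 37 °C; 10 μM 5-HT for nonspecific binding. Compound at 1 μM; radioligand displacement read after GF/C filtration.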

[15] = biological target: Alpha-1A adrenergic receptor (Homo sapiens) (UniProt P35348); assay: Displacement of [3H]prazosin from human adrenergic alpha1A receptor at 1 uM after 90 mins by scintillation counting method relative to control
Procedure, shortened: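 α1A adrenoceptor-enriched human membranes (10 µg), 0.2 nM [3H]prazosin in 50 mM HEPES, 5 mM MgCl2, 1 mM CaCl2, 0.2% BSA, pH 7.4; 90 min at 25 °C; 1 µM prazosin for nonspecific binding. Compound tested at 1 µM; bound ligand collected by filtration.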

[16] = Drug metabolism in human liver microsomes at 1 uM incubated for 1 hr in presence of NADPH by UPLC-MS analysis; format: ADME, Microsome; settings: read-out: Drug metabolism; procedure, shortened: as §1
[17] = test system: HepG2; assay: Cytotoxicity against human HepG2 assessed as reduction in cell viability at 1 to 100 uM after 20 hrs by MTT assay; format: cell-based; settings: hepg2, 20 h
Procedure, shortened: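 HepG2 cells, 3 x 10^4/well, grown 24 h in MEM/10% FBS, then exposed 20 h in serum-free medium to compound at 1, 10, 100 µM (from DMSO solutions). MTT 0.5 mg/mL for 4 h, formazan dissolved in DMSO, OD 550 nm. IC50 taken as lowest concentration giving ≥50% cytotoxicity versus untreated cells; duplicates in two assays (n = 4).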

[18] = biological target: Histamine H1 receptor (Homo sapiens) (UniProt P35367); assay: Displacement of [3H]pyrilamine from human recombinant histamine H1 receptor at 1 uM after 90 mins by scintillation counting method relative to control
Procedure, shortened: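 Human H1 receptor-enriched membranes (25 μg) with 2.4 nM [3H]pyrilamine in Na+/K+ phosphate buffer pH 7.4, 0.1% DMSO, 90 min, 25 °C; 10 μM triprolidine for nonspecific binding. Single 1 μM test concentration; filtration-based readout of displacement.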

[19] = Displacement of [3H] ifenprodil from GluN2B/GluN1a (unknown origin) expressed in mouse L(tk-) cell membranes incubated for 120 mins by scintillation counting method; design: species or system Homo sapiens
Procedure, shortened: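 Membranes from mouse L(tk-) cells co-transfected with dexamethasone-inducible GluN1a/GluN2B (1:5), induced 24 h with 4 μM dexamethasone plus 4 μM ketamine.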

[20] = Stability of compound in aqueous HCl solution at pH 2 after 24 hrs by HPLC analysis; format: physicochemical; settings: buffer, pH 2, 24 h; procedure, shortened: as §2

Sequence of Sodium-dependent serotonin transporter (Homo sapiens) (P31645 whole entry, looked up): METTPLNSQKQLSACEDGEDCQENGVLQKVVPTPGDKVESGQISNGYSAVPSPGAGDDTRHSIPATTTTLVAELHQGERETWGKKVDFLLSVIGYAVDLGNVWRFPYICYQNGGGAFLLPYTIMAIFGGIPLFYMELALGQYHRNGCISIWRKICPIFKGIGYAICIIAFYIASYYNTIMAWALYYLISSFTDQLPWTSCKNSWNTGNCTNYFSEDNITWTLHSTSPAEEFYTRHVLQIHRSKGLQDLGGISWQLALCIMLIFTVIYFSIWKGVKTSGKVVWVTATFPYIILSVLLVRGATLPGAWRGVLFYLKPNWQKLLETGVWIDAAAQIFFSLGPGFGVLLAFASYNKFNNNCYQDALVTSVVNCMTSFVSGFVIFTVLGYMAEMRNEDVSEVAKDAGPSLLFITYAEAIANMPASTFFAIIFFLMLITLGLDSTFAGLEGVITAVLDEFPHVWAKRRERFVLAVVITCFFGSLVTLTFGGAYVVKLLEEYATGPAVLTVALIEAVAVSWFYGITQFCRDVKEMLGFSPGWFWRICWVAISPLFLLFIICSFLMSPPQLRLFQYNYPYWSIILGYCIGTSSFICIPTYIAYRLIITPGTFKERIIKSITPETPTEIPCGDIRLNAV
Sequence of 5-hydroxytryptamine receptor 1A (Homo sapiens) (P08908 whole entry): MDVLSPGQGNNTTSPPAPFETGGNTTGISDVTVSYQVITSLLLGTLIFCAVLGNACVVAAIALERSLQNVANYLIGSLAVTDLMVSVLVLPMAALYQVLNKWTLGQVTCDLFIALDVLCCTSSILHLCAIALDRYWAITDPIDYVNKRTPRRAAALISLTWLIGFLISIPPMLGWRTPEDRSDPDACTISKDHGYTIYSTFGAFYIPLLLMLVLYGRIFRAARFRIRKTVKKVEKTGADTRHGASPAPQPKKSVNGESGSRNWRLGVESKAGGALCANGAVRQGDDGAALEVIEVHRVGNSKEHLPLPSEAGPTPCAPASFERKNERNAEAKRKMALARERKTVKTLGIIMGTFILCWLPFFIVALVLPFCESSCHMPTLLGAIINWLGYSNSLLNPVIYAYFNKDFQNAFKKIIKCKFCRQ
Sequence of Kappa-type opioid receptor (P41145 whole entry): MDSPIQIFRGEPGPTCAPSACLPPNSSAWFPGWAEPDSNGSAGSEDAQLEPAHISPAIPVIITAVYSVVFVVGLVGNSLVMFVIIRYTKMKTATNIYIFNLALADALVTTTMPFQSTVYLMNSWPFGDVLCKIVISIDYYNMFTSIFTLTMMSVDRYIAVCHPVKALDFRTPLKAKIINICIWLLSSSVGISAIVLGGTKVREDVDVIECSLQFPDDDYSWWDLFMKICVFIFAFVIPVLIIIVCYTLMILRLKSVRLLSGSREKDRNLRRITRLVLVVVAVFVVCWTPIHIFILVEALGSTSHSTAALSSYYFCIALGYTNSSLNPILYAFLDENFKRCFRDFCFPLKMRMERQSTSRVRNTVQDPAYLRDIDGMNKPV
Sequence of Mu-type opioid receptor (P35372 whole entry): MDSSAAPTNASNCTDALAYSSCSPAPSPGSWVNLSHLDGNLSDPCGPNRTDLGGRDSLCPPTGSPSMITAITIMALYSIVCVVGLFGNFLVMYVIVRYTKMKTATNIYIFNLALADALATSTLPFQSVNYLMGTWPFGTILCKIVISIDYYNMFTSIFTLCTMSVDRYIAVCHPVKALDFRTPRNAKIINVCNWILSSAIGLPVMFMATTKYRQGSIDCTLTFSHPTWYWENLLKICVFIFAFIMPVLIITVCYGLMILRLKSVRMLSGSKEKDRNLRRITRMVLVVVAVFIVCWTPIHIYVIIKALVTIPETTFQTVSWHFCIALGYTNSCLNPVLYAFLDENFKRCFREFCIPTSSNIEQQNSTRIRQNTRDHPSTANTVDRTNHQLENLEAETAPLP
Sequence of 5-hydroxytryptamine receptor 2B (Homo sapiens) (P41595 whole entry): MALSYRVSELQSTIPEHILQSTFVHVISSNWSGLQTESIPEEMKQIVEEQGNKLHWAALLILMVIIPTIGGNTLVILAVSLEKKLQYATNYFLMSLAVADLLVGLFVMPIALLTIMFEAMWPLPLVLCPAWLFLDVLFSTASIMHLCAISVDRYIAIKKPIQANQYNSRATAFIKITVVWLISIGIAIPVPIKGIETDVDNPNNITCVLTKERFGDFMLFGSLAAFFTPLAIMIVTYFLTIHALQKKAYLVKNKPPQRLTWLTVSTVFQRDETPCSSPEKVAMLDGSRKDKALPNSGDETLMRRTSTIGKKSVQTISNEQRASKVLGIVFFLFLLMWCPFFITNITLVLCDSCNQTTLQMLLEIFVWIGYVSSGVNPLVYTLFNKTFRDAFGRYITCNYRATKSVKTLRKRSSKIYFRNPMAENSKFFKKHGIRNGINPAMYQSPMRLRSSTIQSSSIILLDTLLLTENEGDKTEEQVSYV
Sequence of Alpha-1A adrenergic receptor (Homo sapiens) (P35348 whole entry): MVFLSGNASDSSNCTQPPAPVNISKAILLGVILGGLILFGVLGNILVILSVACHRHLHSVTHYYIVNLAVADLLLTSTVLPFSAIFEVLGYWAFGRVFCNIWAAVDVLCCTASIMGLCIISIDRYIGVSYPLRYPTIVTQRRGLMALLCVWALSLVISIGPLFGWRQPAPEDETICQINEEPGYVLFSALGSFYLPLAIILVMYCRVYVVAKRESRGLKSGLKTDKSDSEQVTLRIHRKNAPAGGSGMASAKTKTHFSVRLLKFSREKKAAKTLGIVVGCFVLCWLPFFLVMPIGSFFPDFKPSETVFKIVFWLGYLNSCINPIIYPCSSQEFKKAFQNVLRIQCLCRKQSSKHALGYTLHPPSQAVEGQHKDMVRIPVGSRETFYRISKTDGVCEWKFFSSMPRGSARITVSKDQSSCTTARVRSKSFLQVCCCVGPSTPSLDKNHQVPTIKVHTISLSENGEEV
Sequence of Voltage-gated inwardly rectifying potassium channel KCNH2 (Q12809 whole entry): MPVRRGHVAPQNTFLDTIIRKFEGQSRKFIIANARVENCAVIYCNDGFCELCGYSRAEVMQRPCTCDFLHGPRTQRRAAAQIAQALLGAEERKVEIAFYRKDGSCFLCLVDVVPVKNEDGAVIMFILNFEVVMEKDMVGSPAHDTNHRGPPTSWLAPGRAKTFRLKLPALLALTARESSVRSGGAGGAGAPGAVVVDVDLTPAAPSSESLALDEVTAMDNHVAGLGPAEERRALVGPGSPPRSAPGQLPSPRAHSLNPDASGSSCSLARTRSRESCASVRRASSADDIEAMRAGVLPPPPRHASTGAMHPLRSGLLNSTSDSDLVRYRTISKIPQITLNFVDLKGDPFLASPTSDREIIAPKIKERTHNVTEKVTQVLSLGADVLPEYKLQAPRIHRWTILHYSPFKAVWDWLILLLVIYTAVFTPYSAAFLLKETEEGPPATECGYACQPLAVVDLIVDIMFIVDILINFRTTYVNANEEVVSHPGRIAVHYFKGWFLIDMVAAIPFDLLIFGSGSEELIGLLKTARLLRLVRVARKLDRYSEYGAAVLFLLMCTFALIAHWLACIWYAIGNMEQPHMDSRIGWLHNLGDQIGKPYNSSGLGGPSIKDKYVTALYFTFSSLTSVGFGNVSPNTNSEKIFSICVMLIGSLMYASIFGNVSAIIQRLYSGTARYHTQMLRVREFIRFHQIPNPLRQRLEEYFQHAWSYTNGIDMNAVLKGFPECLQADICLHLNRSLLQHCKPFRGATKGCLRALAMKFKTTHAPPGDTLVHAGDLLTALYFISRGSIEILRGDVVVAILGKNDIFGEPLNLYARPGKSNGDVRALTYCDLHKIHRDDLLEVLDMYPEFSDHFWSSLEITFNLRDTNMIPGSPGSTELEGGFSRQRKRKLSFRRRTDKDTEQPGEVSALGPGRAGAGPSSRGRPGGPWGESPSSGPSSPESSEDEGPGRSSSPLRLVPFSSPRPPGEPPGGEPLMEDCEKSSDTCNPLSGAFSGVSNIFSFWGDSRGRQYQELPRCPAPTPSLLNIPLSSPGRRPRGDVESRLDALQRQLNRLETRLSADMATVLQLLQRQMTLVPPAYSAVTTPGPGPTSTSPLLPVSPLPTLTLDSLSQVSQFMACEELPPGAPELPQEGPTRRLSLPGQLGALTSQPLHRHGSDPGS
Sequence of Histamine H1 receptor (Homo sapiens) (P35367 whole entry): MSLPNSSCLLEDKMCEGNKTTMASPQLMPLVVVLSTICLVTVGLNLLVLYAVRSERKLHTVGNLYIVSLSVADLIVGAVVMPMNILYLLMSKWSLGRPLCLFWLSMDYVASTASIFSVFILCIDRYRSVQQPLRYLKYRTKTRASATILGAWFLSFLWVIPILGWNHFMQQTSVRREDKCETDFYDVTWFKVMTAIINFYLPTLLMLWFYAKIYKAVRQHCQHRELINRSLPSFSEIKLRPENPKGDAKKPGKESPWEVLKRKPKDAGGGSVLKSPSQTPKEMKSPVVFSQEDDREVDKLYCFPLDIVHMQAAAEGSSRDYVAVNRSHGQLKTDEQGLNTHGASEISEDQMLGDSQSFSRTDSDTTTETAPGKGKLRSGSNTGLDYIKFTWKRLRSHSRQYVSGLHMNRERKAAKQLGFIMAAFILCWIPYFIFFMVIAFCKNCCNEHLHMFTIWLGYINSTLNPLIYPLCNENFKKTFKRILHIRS
Sequence of Delta-type opioid receptor (P41143 whole entry): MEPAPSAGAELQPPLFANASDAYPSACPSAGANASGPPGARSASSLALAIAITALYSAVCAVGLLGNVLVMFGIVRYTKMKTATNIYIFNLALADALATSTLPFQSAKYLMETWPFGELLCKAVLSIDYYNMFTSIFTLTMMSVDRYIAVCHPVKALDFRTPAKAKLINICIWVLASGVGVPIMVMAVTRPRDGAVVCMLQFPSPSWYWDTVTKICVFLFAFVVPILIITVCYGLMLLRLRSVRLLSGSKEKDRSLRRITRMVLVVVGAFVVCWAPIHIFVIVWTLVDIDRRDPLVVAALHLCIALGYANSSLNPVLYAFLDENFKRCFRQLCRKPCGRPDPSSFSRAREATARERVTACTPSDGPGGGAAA

pKi [2]: 6.94 | pKi [3]: < 6.00 | metabolised at 1 h, 1 µM [4]: 100% | pKi [5]: < 6.00 | Stability [6]: Stable | inhibition [8]: 21% | metabolised at 1 h, 1 µM [9]: 100% | inhibition [11]: < 50% | inhibition [12]: < 50% | pEC50 [13]: < 5.00 | inhibition [14]: 70% | inhibition [15]: < 50% | metabolised at 1 h, 1 µM [16]: 100% | inhibition [18]: < 50% | Stability [20]: Stable
Structure (SMILES): COc1ccc2c(c1)CCN(CCC(F)Cc1ccccc1)CC2 (stereo not given)
Activity [1]: Toxic | pIC50 [7]: 6.26 | Ratio Ki [10]: < 18 | Activity [17]: Toxic | pKi [19]: 6.92
